Rev-RRE block: disrupts HIV-1 Rev binding to RRE RNA; P05866; Rev peptide-RRE RNA binding, FRET; inhibition, % at 8 µM; 97,000 compounds, 0.79% hits; AID 704;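 active = inhibition above the screen-wide mean plus 3 SD, cut at about 35% in these data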;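 also: 0% = median DMSO wells and 100% = median Neomycin B control wells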
Target sequence (P05866 whole entry, looked up): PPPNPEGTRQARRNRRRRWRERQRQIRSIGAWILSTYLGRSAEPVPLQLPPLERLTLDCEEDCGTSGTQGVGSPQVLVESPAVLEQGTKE
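Test system: Cy5-tagged RRE RNA duplex with fluorescein-tagged Rev peptide | Read-out: % inhibition of FRET ratio versus controls | Probe or stimulus: Labelled Rev peptide | Incubation: 5 min RNA-compound premix plus 15 min binding step, 25 °C | Technique: FRET fluorescence readout | Benchmarks: DMSO low control, neomycin B high control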
sEH inh: inhibitors of human soluble epoxide hydrolase; inhibition, % at 2 µM; recombinant human sEH enzymatic activity assay; 91,000 compounds, 0.34% hits; AID 707; P34913; in the data active = inhibition above about 80%
ERb coact inh: ER-beta (human) coactivator binding inhibition | TR-FRET ER-beta LBD / SRC1-Cy5 peptide binding; receptor agonist-loaded with 1 µM estradiol | inhibition, % at 25.6 µM | 86,000 compounds, 1.3% hits;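 active = compounds whose percent inhibition of the receptor-coactivator binding signal exceeds about 50% in the single-dose screen, limit read from the data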;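 also: 0% = receptor plus peptide wells without compound and 100% = peptide-only wells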
sEH activator: increases human soluble epoxide hydrolase activity. activation, % at 2 µM. P34913. AID 717. purified human sEH enzymatic activity, activator screen. 91,000 compounds, 0.04% hits; in the data active = activation above about 37%
ERa SRC1 pot: ER-alpha (human) coactivator binding potentiation; P03372; TR-FRET ERalpha-LBD/SRC-Cy5 coactivator binding, 2 h; 100 = basal binding, no effect; coactivator binding (% of control), % at 25.6 µM; 86,000 compounds, 1.3% hits; in the data active = activity above about 200%;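 also: binding measured in presence of low estradiol as agonist stimulus; 0% = peptide alone without receptor and 100% = receptor with peptide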
Target sequence (P03372 whole entry, looked up, the tested form may be a part): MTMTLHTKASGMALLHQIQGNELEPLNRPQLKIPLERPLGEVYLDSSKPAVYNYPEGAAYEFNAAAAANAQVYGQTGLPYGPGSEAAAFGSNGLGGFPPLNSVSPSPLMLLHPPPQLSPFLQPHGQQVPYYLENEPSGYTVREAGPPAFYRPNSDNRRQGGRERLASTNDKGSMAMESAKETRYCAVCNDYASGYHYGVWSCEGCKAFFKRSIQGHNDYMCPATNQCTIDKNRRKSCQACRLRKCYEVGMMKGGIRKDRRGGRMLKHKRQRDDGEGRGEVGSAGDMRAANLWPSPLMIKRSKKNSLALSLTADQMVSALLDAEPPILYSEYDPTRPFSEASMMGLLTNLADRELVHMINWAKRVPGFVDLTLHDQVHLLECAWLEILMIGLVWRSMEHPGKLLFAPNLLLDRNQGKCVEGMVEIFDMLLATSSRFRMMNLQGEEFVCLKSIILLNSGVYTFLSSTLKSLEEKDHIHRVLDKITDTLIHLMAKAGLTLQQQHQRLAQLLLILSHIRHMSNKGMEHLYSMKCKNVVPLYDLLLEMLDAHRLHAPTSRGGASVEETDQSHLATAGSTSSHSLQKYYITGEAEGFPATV
ERa SRC1 inh: ER-alpha (human) coactivator binding inhibition; P03372; TR-FRET ER-alpha LBD / SRC-1 peptide, estradiol-bound; inhibition, % at 25.6 µM; 86,000 compounds, 1.7% hits; in the data active = inhibition above about 50%;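 also: 0% = receptor plus peptide control and 100% = peptide only without receptor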
Numbers without * were called inactive; . = not tested or not shown; [ ] = dose if it differs, or a comment. A selection: hits, their analogues and other compounds. The true share with any hit is near 3.5%.

SMILES	Rev-RRE block	sEH inh	ERb coact inh	sEH activator	ERa SRC1 pot	ERa SRC1 inh
O=C(NCCC1=CCCCC1)c1ccc2c(c1)N(Cc1ccccc1)C(=O)CS2	1.2	82.0*	1.4	-82.5	109.3	6.5
c1ccc(-n2ncc3c(NCC4CCCO4)ncnc32)cc1 (configuration not stated)	1.3	.	-2.8	.	116.7	-5.3
CCOC(=O)N1CCN(C(=O)Cc2ccc(-n3c(=O)[nH]c4ccccc4c3=O)cc2)CC1	-0.1	6.1	-4.5	-5.0	62.6	9.9
COc1ccc(/C=c2\sc3nc(-c4ccccc4)c(-c4ccccc4)n3c2=O)cc1OC	15.9	-9.1	.	7.7	.	.
O=C(Nc1ccc(N2CCOCC2)cc1)C1CCCN(S(=O)(=O)c2cccc(C(F)(F)F)c2)C1 (configuration not stated)	-3.4	13.1	85.2*[fluorescence artefact?]	-12.9	103.8	-4.3
CCOC(=O)c1cc2n(c1/N=C/N(C)C)-c1ccccc1C2=O	135.2*[fluorescence artefact?]	7.3	-2.5	-9.9	104.4	3.6
Cc1ccnc(NC(=O)c2ccc(N3C(=O)CCC3=O)cc2)c1	8.2	-5.8	22.1	5.7	224.3*	21.0
O=C(NCCc1ccccc1)C1CCN(c2nc3ccccc3o2)CC1	6.4	69.3	-6.3	-69.1	102.9	-7.7
CN(C)c1ccc(/C=C/c2cc[n+]([O-])cc2)cc1	120.5*[fluorescence artefact?]	-0.7	-12.4	2.3	103.1	-15.9
Cn1c(=O)[nH]c(=O)c2c1ncn2CCCc1ccccc1	9.3	4.6	5.0	-3.5	111.9	0.5
O=C(CN1C(=O)c2ccccc2C1=O)Nc1ccc(-c2nc3ccccc3o2)cc1	10.7	-1.9	-2.4	3.0	213.4*	-1.9
Cc1cc(N2CCCC(C(=O)Nc3ccc4c(c3)CCC4)C2)n2ncnc2n1 (configuration not stated)	5.1	81.6*	-5.1	-81.5	130.4	5.1
CCN(CC)C(=O)C1CCCc2c1[nH]c1ccc(Cl)cc21 (configuration not stated)	9.9	-6.4	1.2	5.4	126.3	-3.1
COc1ccc(N(CC(=O)Nc2ccc3c(c2)OCCO3)S(=O)(=O)c2c(C)noc2C)cc1	5.4	.	98.6*[fluorescence artefact?]	.	108.5	-2.0
Nc1nc(N)c2sc3nc(C(F)(F)F)cc(C(F)(F)F)c3c2n1	37.0*	-2.7	7.7	5.8	85.4	-2.4
Nc1nc(N2C(=O)C3CC=CCC3C2=O)nn1-c1ccccc1 (configuration not stated)	2.3	-4.1	-7.5	3.5	116.3	56.7*
OC1(c2cccc(C(F)(F)F)c2)CCNCC1	8.4	-13.0	69.9*[fluorescence artefact?]	11.7	86.4	15.6
N#Cc1c(N)nc2c3c(sc(=N)c2c1N)NC(=O)CC3c1ccccc1 (configuration not stated)	48.8*	-5.0	.	5.1	.	.
CCc1ccc2[nH]c(=O)c(C3C(C#N)=C(N)Oc4c3ccc3cccnc43)cc2c1 (configuration not stated)	5.1	11.1	50.5*	-10.0	76.1	79.6*
CSc1nc(NCCOCCO)c2sc3nc(-c4ccco4)c4c(c3c2n1)CCC4	.	.	76.0*[fluorescence artefact?]	.	61.5	79.0*
COc1ccc(-c2nnc(SCC(=O)NC(=O)NCc3ccccc3)o2)cc1	4.2	0.0	8.0	-5.5	312.5*[fluorescence artefact?]	20.9
CC(=O)[C@@H]1[C@@H]2C(=O)N(C3CCCCC3)C(=O)[C@@H]2C2c3ccccc3C=CN21 (some centres not stated)	41.4*	-8.2	-11.6	7.0	95.3	-3.7
CC(C)CC(c1nnnn1Cc1ccco1)N1CCN(c2cccc(Cl)c2)CC1 (configuration not stated)	9.3	-11.6	10.0	10.2	98.1	10.2
O=C(O)C1CCCCC1C(=O)NCCCCc1ccccc1 (configuration not stated)	4.3	9.0	-2.7	-11.9	114.9	8.2
COc1ccccc1N1CCN(C(=O)CSc2ncccc2-c2nc3ccccc3[nH]2)CC1	10.8	-2.4	12.5	3.8	82.4	-1.6
SMILES	Rev-RRE block	sEH inh	ERb coact inh	sEH activator	ERa SRC1 pot	ERa SRC1 inh
Cc1c(NC(=O)c2cc(=O)[nH]c3ccccc23)c(=O)n(-c2ccccc2)n1C	10.3	-4.7	-6.9	3.9	111.6	-13.0
CC(C)c1nc2sc3c(NCc4ccccc4)ncnc3c2c2c1COC(C)(C)C2	8.2	-25.8	24.8	22.8	365.7*[fluorescence artefact?]	10.0
O=c1cc(N2CCOCC2)[nH]c(=O)n1Cc1ccc(F)cc1	8.2	.	-7.2	.	84.7	-6.1
CC(=O)Nc1ccc(-c2nnc(SCC(=O)Nc3ccc4c(c3)oc3ccccc34)n2C)cc1	-1.4	-4.1	24.7	7.9	103.2	43.1
O=C(O)C1CCCCC1C(=O)NCCCc1ccccc1 (configuration not stated)	5.9	-2.6	2.7	4.0	267.6*	-2.3
CC1(C)CC(=O)C(C(C#Cc2ccccc2)C2=C(O)CC(C)(C)CC2=O)=C(O)C1	0.2	11.7	21.5	-8.6	55.6	19.9
Cc1ccc(S(=O)(=O)Nc2ccccc2-c2ccccc2NS(=O)(=O)c2ccc(C)cc2)cc1	-0.6	-7.8	.	10.0	.	.
CCOC(=O)C1Cn2c(nc3c(c2=O)C(C)(C)Cc2ccccc2-3)S1 (configuration not stated)	5.0	8.3	5.5	-7.2	83.0	4.4
COc1ccc(N2CCC(CNC(=O)Nc3cccc(OC)c3)C2)cc1 (configuration not stated)	-1.0	85.8*	-5.4	-85.8	102.8	43.5
Clc1ccccc1Sc1cnc2ccccc2n1	5.6	15.4	-15.2	-14.2	126.1	0.5
COc1cccc(OCCCCCCN2CCOCC2)c1	6.8	-8.0	-8.1	11.4	111.2	-11.0
Cc1cc2nc(-c3ccc(SCC(=O)N4CCN(C(=O)c5ccco5)CC4)nc3)[nH]c2cc1C	-3.4	81.1*	26.9	-80.7	121.6	49.7
O=C1c2cccc3cccc(c23)C(=O)N1c1nccs1	2.4	17.8	-6.9	-18.9	128.0	3.7
Cc1c(C(=O)OC(C)CCN(C)C)oc2ccccc12 (configuration not stated)	141.3*[fluorescence artefact?]	.	0.9	.	125.3	7.2
COc1ccc(-n2nc3c(c2NC(=O)c2cc4ccccc4oc2=O)CS(=O)(=O)C3)cc1	.	.	66.4*[fluorescence artefact?]	.	85.7	63.3*
O=C(CSc1nnc(-c2ccc(Cl)cc2)o1)N1CCN(c2ccccc2)CC1	.	.	54.0*	.	50.4	73.2*[fluorescence artefact?]
CCn1c(SCC(=O)Nc2ccc3c(c2)c2ccccc2n3CC)nnc1-c1ccco1	18.2	8.7	48.7	-7.2	83.2	63.1*
CCCCc1ccc(-c2ccc(C)cc2O)nc1	9.1	10.7	37.0	-10.4	203.1*[fluorescence artefact?]	21.7
CCOCCCNC(=O)C(NC(=O)CNC(=O)c1ccccc1)c1ccccc1 (configuration not stated)	0.3	6.0	-6.7	-3.0	115.0	-8.3
N#Cc1ccsc1NC(=O)CSc1ncnc2ccccc12	8.3	.	61.3*	.	25.2	90.6*[fluorescence artefact?]
Cc1oc(-c2ccccc2F)nc1CN1CCC(C(=O)NC2CCCCCCC2)CC1	11.3	91.1*	-7.0	-91.0	109.5	-7.8
O=C(Nc1cccc(-c2nc3cccnc3s2)c1)c1ccco1	8.9	-6.5	-21.5	7.1	104.2	-18.2
CCOC(=O)CSc1cccc2cccnc12	5.9	-1.1	-4.6	3.8	237.3*[fluorescence artefact?]	-10.3
Fc1cccc(Nc2cc(-n3cccn3)ncn2)c1	-1.0	1.8	-21.0	1.1	93.4	-16.1
CCOC(=O)N1CCc2c(sc(NC(=O)c3ccc(S(=O)(=O)N4CCCC4)cc3)c2C#N)C1	.	.	21.5	.	245.4*	34.2
COc1cccc2sc(Nc3nnc(-c4cccs4)o3)nc12	7.3	4.3	14.3	-5.7	89.0	15.7

Compound activity from PubChem BioAssay.
